Test results reported in ChEMBL document CHEMBL3045743, “Synthesis and herbicidal activity of isoindoline-1,3-dione substituted benzoxazinone derivatives containing a carboxylic ester group” (J Agric Food Chem, 2009).

Key:
Digitaria sanguinalis [1] = test: Post-emergence herbicidal activity against Digitaria sanguinalis (hairy crabgrass) assessed as growth inhibition at 7.5 g.a.i./ha applied at one-leaf stage measured after 15 days; assay type: functional; conditions: 360 h, read-out: GI
Summary of the method: (§1)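 Pot-grown weeds sown 5 mm deep in greenhouse clay soil (pH 6.5, 1.7% organic matter, CEC 12.9 cmol/kg) at 22-25 °C. Stock diluted with water and sprayed post-emergence: dicots at 2-leaf stage, monocots at 1-leaf stage. Untreated and DMF solvent controls were included. % growth inhibition was scored visually versus untreated controls after 15 days. Triplicates averaged.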

Amaranthus spinosus [2] = test: Pre-emergence herbicidal activity against Amaranthus spinosus assessed as growth inhibition at 7.5 g.a.i./ha applied 24 hr after seeds were sown measured after 15 days; assay type: functional; conditions: read-out: GI
Summary of the method: (§2)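 Weeds sown 5 mm deep in pots of greenhouse clay soil (pH 6.5, 37.5% clay, CEC 12.9 cmol/kg) and grown at 22-25 °C. Water-diluted formulation was applied pre-emergence 24 h after sowing. Untreated and DMF solvent controls were included. Growth inhibition was visually rated in % against untreated controls after 15 days, as the mean of triplicates.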

Abutilon theophrasti [3] = test: Pre-emergence herbicidal activity against Abutilon theophrasti (velvetleaf) assessed as growth inhibition at 7.5 g.a.i./ha applied 24 hr after seeds were sown measured after 15 days; assay type: functional; conditions: read-out: GI; summary of the method: as §2
Echinochloa crus-galli [4] = test: Post-emergence herbicidal activity against Echinochloa crus-galli (barnyard grass) assessed as growth inhibition at 7.5 g.a.i./ha applied at one-leaf stage measured after 15 days; assay type: functional; conditions: 360 h, read-out: GI; summary of the method: as §1
Digitaria sanguinalis [5] = test: Post-emergence herbicidal activity against Digitaria sanguinalis (hairy crabgrass) assessed as growth inhibition at 37.5 g.a.i./ha applied at one-leaf stage measured after 15 days; assay type: functional; conditions: 360 h, read-out: GI; summary of the method: as §1
Echinochloa crus-galli [6] = test: Pre-emergence herbicidal activity against Echinochloa crus-galli (barnyard grass) assessed as growth inhibition at 7.5 g.a.i./ha applied 24 hr after seeds were sown measured after 15 days; assay type: functional; conditions: read-out: GI; summary of the method: as §2
Echinochloa crus-galli [7] = test: Post-emergence herbicidal activity against Echinochloa crus-galli (barnyard grass) assessed as growth inhibition at 15 g.a.i./ha applied at one-leaf stage measured after 15 days; assay type: functional; conditions: 360 h, read-out: GI; summary of the method: as §1
Echinochloa crus-galli [8] = test: Post-emergence herbicidal activity against Echinochloa crus-galli (barnyard grass) assessed as growth inhibition at 75 g.a.i./ha applied at one-leaf stage measured after 15 days; assay type: functional; conditions: 360 h, read-out: GI; summary of the method: as §1
[9] = system: Brassica rapa subsp. oleifera; test: Phytotoxicity against Brassica rapa subsp. oleifera assessed as growth inhibition at 37.5 g.a.i/ha pre-emergent application measured after 15 days by greenhouse crop selectivity assay; assay type: functional; conditions: pre-emergence, 360 h, read-out: GI
Summary of the method: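 Pot-grown crop in greenhouse clay soil (pH 6.5, 1.7% organic matter, 37.5% clay, CEC 12.9 cmol/kg). Stock diluted with water and applied pre-emergence at 300, 150, 75 or 37.5 g a.i./ha. Cultivated 15 days, then phytotoxicity scored visually as % growth inhibition versus untreated controls. Triplicate treatments, averaged.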

Amaranthus spinosus [10] = test: Post-emergence herbicidal activity against Amaranthus spinosus assessed as growth inhibition at 15 g.a.i./ha applied at two-leaf stage measured after 15 days; assay type: functional; conditions: 360 h, read-out: GI; summary of the method: as §1
Abutilon theophrasti [11] = test: Post-emergence herbicidal activity against Abutilon theophrasti (velvetleaf) assessed as growth inhibition at 75 g.a.i./ha applied at two-leaf stage measured after 15 days; assay type: functional; conditions: 360 h, read-out: GI; summary of the method: as §1
Glycine max = test: Phytotoxicity against Glycine max (soybean) assessed as growth inhibition at 300 g.a.i/ha pre-emergent application measured after 15 days by greenhouse crop selectivity assay; assay type: organism-based; conditions: in vivo, other, 360 h
Summary of the method: (§3)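 Pre-emergence greenhouse crop selectivity test on pot-grown plants in clay soil (pH 6.5, 1.7% organic matter, 37.5% clay, CEC 12.9 cmol/kg). Stock solutions were diluted with water and applied at 300, 150, 75 or 37.5 g a.i./ha, in triplicate. After 15 days, phytotoxicity was scored visually against untreated controls as % crop growth inhibition, averaged over the triplicates.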

Setaria viridis [12] = test: Pre-emergence herbicidal activity against Setaria viridis (green foxtail) assessed as growth inhibition at 15 g.a.i./ha applied 24 hr after seeds were sown measured after 15 days; assay type: functional; conditions: read-out: GI; summary of the method: as §2
Setaria viridis [13] = test: Post-emergence herbicidal activity against Setaria viridis (green foxtail) assessed as growth inhibition at 37.5 g.a.i./ha applied at one-leaf stage measured after 15 days; assay type: functional; conditions: 360 h, read-out: GI; summary of the method: as §1
Arachis hypogaea [14] = test: Phytotoxicity against Arachis hypogaea (peanut) assessed as growth inhibition at 37.5 g.a.i/ha pre-emergent application measured after 15 days by greenhouse crop selectivity assay; assay type: organism-based; conditions: in vivo, other, 360 h; summary of the method: as §3
Chenopodium album [15] = test: Pre-emergence herbicidal activity against Chenopodium album assessed as growth inhibition at 37.5 g.a.i./ha applied 24 hr after seeds were sown measured after 15 days; assay type: functional; conditions: read-out: GI; summary of the method: as §2
Zea mays [16] = test: Phytotoxicity against Zea mays (maize) assessed as growth inhibition at 37.5 g.a.i/ha pre-emergent application measured after 15 days by greenhouse crop selectivity assay; assay type: organism-based; conditions: in vivo, other, 360 h; summary of the method: as §3
Triticum aestivum [17] = test: Phytotoxicity against Triticum aestivum (wheat) assessed as growth inhibition at 7.5 to 60 g.a.i/ha post-emergent application measured after 15 days by greenhouse crop selectivity assay; assay type: organism-based; conditions: in vivo, other, 360 h
Summary of the method: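 Postemergence crop selectivity test on pot-grown plants in a greenhouse, in clay soil (pH 6.5, 1.7% organic matter, CEC 12.9 cmol/kg). Stock was diluted with water and sprayed at 60, 30, 15 or 7.5 g a.i./ha, in triplicate. Growth inhibition was rated visually against untreated controls after 15 days and given as the triplicate mean percentage.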

Zea mays [18] = test: Phytotoxicity against Zea mays (maize) assessed as growth inhibition at 150 g.a.i/ha pre-emergent application measured after 15 days by greenhouse crop selectivity assay; assay type: organism-based; conditions: in vivo, other, 360 h; summary of the method: as §3
Digitaria sanguinalis [19] = test: Pre-emergence herbicidal activity against Digitaria sanguinalis (hairy crabgrass) assessed as growth inhibition at 37.5 g.a.i./ha applied 24 hr after seeds were sown measured after 15 days; assay type: functional; conditions: read-out: GI; summary of the method: as §2
Arachis hypogaea [20] = test: Phytotoxicity against Arachis hypogaea (peanut) assessed as growth inhibition at 75 g.a.i/ha pre-emergent application measured after 15 days by greenhouse crop selectivity assay; assay type: organism-based; conditions: in vivo, other, 360 h; summary of the method: as §3
Chenopodium album [21] = test: Post-emergence herbicidal activity against Chenopodium album assessed as growth inhibition at 37.5 g.a.i./ha applied at two-leaf stage measured after 15 days; assay type: functional; conditions: 360 h, read-out: GI; summary of the method: as §1
[22] = (§4) Phytotoxicity against Triticum aestivum (wheat) assessed as growth inhibition at 75 g.a.i/ha pre-emergent application measured after 15 days by greenhouse crop selectivity assay; assay type: organism-based; conditions: in vivo, 75 g.a.i/ha, read-out: GI; summary of the method: as §3
[23] = Phytotoxicity against Triticum aestivum (wheat) assessed as growth inhibition at 300 g.a.i/ha pre-emergent application measured after 15 days by greenhouse crop selectivity assay; assay type: organism-based; conditions: in vivo, read-out: GI; summary of the method: as §3
Echinochloa crus-galli [24] = test: Pre-emergence herbicidal activity against Echinochloa crus-galli (barnyard grass) assessed as growth inhibition at 15 g.a.i./ha applied 24 hr after seeds were sown measured after 15 days; assay type: functional; conditions: read-out: GI; summary of the method: as §2
Arachis hypogaea [25] = test: Phytotoxicity against Arachis hypogaea (peanut) assessed as growth inhibition at 150 g.a.i/ha pre-emergent application measured after 15 days by greenhouse crop selectivity assay; assay type: organism-based; conditions: in vivo, other, 360 h; summary of the method: as §3
[26] = (§5) Phytotoxicity against Zea mays (maize) assessed as growth inhibition at 300 g.a.i/ha pre-emergent application measured after 15 days by greenhouse crop selectivity assay; assay type: organism-based; conditions: in vivo, 300 g.a.i/ha, read-out: GI; summary of the method: as §3
Gossypium = test: Phytotoxicity against Gossypium (cotton) assessed as growth inhibition at 300 g.a.i/ha pre-emergent application measured after 15 days by greenhouse crop selectivity assay; assay type: organism-based; conditions: in vivo, other, 360 h; summary of the method: as §3
Triticum aestivum [27] = test: as §4; assay type: organism-based; conditions: in vivo, other, 360 h; summary of the method: as §3
Zea mays [28] = test: as §5; assay type: organism-based; conditions: in vivo, other, 360 h; summary of the method: as §3

| SMILES | inhibition of growth at 7.5 g/ha (Digitaria sanguinalis [1]) | inhibition of growth at 7.5 g/ha (Amaranthus spinosus [2]) | inhibition of growth at 7.5 g/ha (Abutilon theophrasti [3]) | inhibition of growth at 7.5 g/ha (Echinochloa crus-galli [4]) | inhibition of growth at 37.5 g/ha (Digitaria sanguinalis [5]) | inhibition of growth at 7.5 g/ha (Echinochloa crus-galli [6]) | inhibition of growth at 15 g/ha (Echinochloa crus-galli [7]) | inhibition of growth at 75 g/ha (Echinochloa crus-galli [8]) | inhibition of growth at 37.5 g/ha [9] | inhibition of growth at 15 g/ha (Amaranthus spinosus [10]) | inhibition of growth at 75 g/ha (Abutilon theophrasti [11]) | inhibition of growth at 15 g/ha (Setaria viridis [12]) | inhibition of growth at 37.5 g/ha (Setaria viridis [13]) | growth inhibition (GI) (Arachis hypogaea [14]) | inhibition of growth at 37.5 g/ha (Chenopodium album [15]) | growth inhibition (GI) (Zea mays [16]) | Activity (Triticum aestivum [17]) | inhibition of growth at 37.5 g/ha (Digitaria sanguinalis [19]) | growth inhibition (GI) (Arachis hypogaea [20]) | inhibition of growth at 37.5 g/ha (Chenopodium album [21]) | other results |
| --- | --- | --- | --- | --- | --- | --- | --- | --- | --- | --- | --- | --- | --- | --- | --- | --- | --- | --- | --- | --- | --- |
| COC(=O)C(C)N1C(=O)C(C)Oc2cc(F)c(N3C(=O)C4=C(CCCC4)C3=O)cc21 (stereo not drawn) | 10% | 100% | 50% | 10% | 60% | 0% | 30% | > 80% | > 10% | 100% | > 80% | 10% | 80% | Not Active | 100% | Not Active | Toxic | 50% | Not Active | 100% | growth inhibition (GI) (Glycine max): Not Active; growth inhibition (GI) (Zea mays [18]): Not Active; inhibition at 360 h [22]: > 10%; inhibition at 360 h [23]: > 10%; inhibition of growth at 15 g/ha (Echinochloa crus-galli [24]): 10%; growth inhibition (GI) (Arachis hypogaea [25]): Not Active; inhibition at 360 h [26]: > 10% |
| CCOC(=O)C(C)N1C(=O)C(C)Oc2cc(F)c(N3C(=O)C4=C(CCCC4)C3=O)cc21 (stereo not drawn) | 20% | 90% | 0% | 10% | 50% | 0% | 30% | > 80% | > 10% | 100% | > 80% | 40% | 50% | Not Active | 100% | Not Active | Toxic | 80% | Not Active | 100% | growth inhibition (GI) (Glycine max): Not Active; growth inhibition (GI) (Gossypium): Not Active; growth inhibition (GI) (Zea mays [18]): Not Active; growth inhibition (GI) (Triticum aestivum [27]): Not Active; inhibition at 360 h [23]: > 10%; inhibition of growth at 15 g/ha (Echinochloa crus-galli [24]): 10%; growth inhibition (GI) (Arachis hypogaea [25]): Not Active; growth inhibition (GI) (Zea mays [28]): Not Active |
| C#CCN1C(=O)COc2cc(F)c(N3C(=O)C4=C(CCCC4)C3=O)cc21 [FLUMIOXAZIN] | 80% | 100% | 50% | 50% | 95% | 0% | 70% | > 80% | > 10% | 100% | > 80% | 50% | 95% | Not Active | 100% | Not Active | Toxic | 80% | Not Active | 100% | inhibition at 360 h [22]: > 10%; inhibition at 360 h [23]: > 10%; inhibition of growth at 15 g/ha (Echinochloa crus-galli [24]): 50%; growth inhibition (GI) (Arachis hypogaea [25]): Not Active; inhibition at 360 h [26]: > 10% |
| CCOC(=O)C(CC)N1C(=O)C(C)Oc2cc(F)c(N3C(=O)C4=C(CCCC4)C3=O)cc21 (stereo not drawn) | 40% | 100% | 0% | 0% | 70% | 0% | 0% | > 80% | > 10% | 100% | > 80% | 0% | 70% | Not Active | 100% | Not Active | Toxic | 0% | Not Active | 100% | growth inhibition (GI) (Glycine max): Not Active; growth inhibition (GI) (Gossypium): Not Active; growth inhibition (GI) (Zea mays [18]): Not Active; growth inhibition (GI) (Triticum aestivum [27]): Not Active; inhibition at 360 h [23]: > 10%; inhibition of growth at 15 g/ha (Echinochloa crus-galli [24]): 0%; growth inhibition (GI) (Arachis hypogaea [25]): Not Active; growth inhibition (GI) (Zea mays [28]): Not Active |
